Several values for one entry are separate records, joined by “and”; a condition that tells them apart may be missing. Equal entries are not always repeated.
Key:
[1] = Tissue biodistribution and regional brain uptake in rats; assay type: in vivo, male Sprague-Dawley rats; settings: for Blood uptake: i.v., mean ± SD, n=4 rats
[2] = Ex vivo autoradiography of rat brain; assay type: in vivo, male Sprague-Dawley rat; settings: rat sacrificed 1 h p.i., 1 mm coronal sections
Outline: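 A single mature male Sprague-Dawley rat received ∼500 μCi of the 18F-labelled test compound by tail-vein injection under isoflurane/oxygen anaesthesia. The rat recovered and was euthanised 1 h later. The brain was taken out quickly and set in a metal brain matrix with 1 mm slots. A 1.0 mm slice through the striatum was imaged by flatbed scanner and by electronic autoradiography.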

[3] = 5 min p.i., rat brain dissection

(-)-trans-2-Hydroxy-3-(4-(4-[^18F]fluorobenzoyl)piperidino)tetralin [(-)-[^18F]9e]
Bone uptake ([1]; 5 min p.i.): 0.334 ± 0.047 %ID/g
Brain uptake ([1]; 5 min p.i.): 0.823 ± 0.091 %ID/g
Fat uptake ([1]; 5 min p.i.): 0.132 ± 0.095 %ID/g
Heart uptake ([1]; 5 min p.i.): 0.321 ± 0.027 %ID/g
Kidney uptake ([1]; 5 min p.i.): 2.02 %ID/g and 2.018 ± 0.448 %ID/g
Muscle uptake ([1]; 5 min p.i.): 0.091 ± 0.018 %ID/g
Blood uptake ([1]; 5 min p.i.): 0.073 ± 0.010 %ID/g
Initial uptake in cerebellum [1, 3]: 0.743 %ID/g
Initial uptake in cortex [1, 3]: 0.911 %ID/g
Initial uptake in hippocampus [1, 3]: 0.837 %ID/g
Initial uptake in striatum [1, 3]: 0.911 %ID/g
Bone uptake ([1]; 30 min p.i.): 0.157 ± 0.004 %ID/g
Brain uptake ([1]; 30 min p.i.): 0.226 ± 0.014 %ID/g
Fat uptake ([1]; 30 min p.i.): 0.207 ± 0.018 %ID/g
Heart uptake ([1]; 30 min p.i.): 0.109 ± 0.014 %ID/g
Kidney uptake ([1]; 30 min p.i.): 1.896 ± 0.333 %ID/g
Lung uptake ([1]; 30 min p.i.): 0.481 ± 0.088 %ID/g
Muscle uptake ([1]; 30 min p.i.): 0.080 ± 0.008 %ID/g
Blood uptake ([1]; 30 min p.i.): 0.037 ± 0.002 %ID/g
Bone uptake ([1]; 1 h p.i.): 0.148 ± 0.015 %ID/g
Brain uptake ([1]; 1 h p.i.): 0.124 ± 0.013 %ID/g
Fat uptake ([1]; 1 h p.i.): 0.241 ± 0.021 %ID/g
Heart uptake ([1]; 1 h p.i.): 0.066 ± 0.008 %ID/g
Kidney uptake ([1]; 1 h p.i.): 1.298 ± 0.372 %ID/g
Lung uptake ([1]; 1 h p.i.): 0.327 ± 0.022 %ID/g
Muscle uptake ([1]; 1 h p.i.): 0.056 ± 0.010 %ID/g
Blood uptake ([1]; 1 h p.i.): 0.029 ± 0.005 %ID/g
Bone uptake ([1]; 2 h p.i.): 0.138 ± 0.006 %ID/g
Brain uptake ([1]; 2 h p.i.): 0.095 ± 0.016 %ID/g
Fat uptake ([1]; 2 h p.i.): 0.249 ± 0.036 %ID/g
Heart uptake ([1]; 2 h p.i.): 0.047 ± 0.009 %ID/g
Kidney uptake ([1]; 2 h p.i.): 1.339 ± 0.160 %ID/g
Lung uptake ([1]; 2 h p.i.): 0.199 ± 0.032 %ID/g
Muscle uptake ([1]; 2 h p.i.): 0.035 ± 0.007 %ID/g
Blood uptake ([1]; 2 h p.i.): 0.020 ± 0.002 %ID/g
accumulation in the cortex (autoradiogram) [2]: moderate accumulation
accumulation in the striatum (autoradiogram) [2]: high accumulation

Reference: publication PMC2765529 (Journal of medicinal chemistry, 2009)
